How the values were obtained:
Bcl-2-related protein A1 [1] = biological target: T1, Bcl-2-related protein A1 (Homo sapiens, UniProt Q16548); assay: Inhibition of N-terminal FITC BH3 peptide binding to GST-tagged Bfl1 by fluorescence polarization assay
T1 sequence (Q16548 whole entry): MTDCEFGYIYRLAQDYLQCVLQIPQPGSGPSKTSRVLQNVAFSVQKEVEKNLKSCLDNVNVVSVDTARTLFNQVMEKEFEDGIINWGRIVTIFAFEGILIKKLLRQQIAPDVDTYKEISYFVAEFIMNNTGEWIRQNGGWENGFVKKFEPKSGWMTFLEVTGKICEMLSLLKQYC
Method in brief: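 Then FITC-Bid BH3 peptide (5.6 nM working solution) was added and incubated 4 h at room temperature. Ten concentrations in 10% DMSO. Fluorescence polarization read at ex 485/em 530 nm. IC50 from sigmoidal dose-response non-linear regression.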

Bcl-2-related protein A1 [2] = biological target: T1, Bcl-2-related protein A1; assay: Inhibition of N-terminal FITC BH3 peptide binding to GST-tagged Bfl1 by time resolved-FRET assay
Method in brief: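 10-point 2-fold dilution series in 10% final DMSO, in duplicate wells. FITC-Bid (5.6 nM) plus Tb-antibody (2.5 nM) was then added and incubated 4 h at room temperature. TR-FRET read at ex 340 nm, signal taken as the 520/490 nm emission ratio.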

IC50 (Bcl-2-related protein A1 [1]) | IC50 (Bcl-2-related protein A1 [2]) | SMILES
> 50 µM | > 50 µM | Oc1c(Cl)c(N=Cc2ccccc2)c(O)n1-c1ccc(Cl)c(Cl)c1 [MLS-0067125.0001]
> 10 µM | > 10 µM | CN1CCN(c2cc(O)n(-c3ccc(Cl)c(Cl)c3)c2O)CC1 [1-(3,4-dichlorophenyl)-3-(4-methylpiperazin-1-yl)pyrrolidine-2,5-dione]
